Converted amounts (≈) assume the structure as drawn. Bridge positions count the residues as written; N and C are the ends. Square brackets hold non-standard residues; d marks the D form. Peptide text beside a SMILES is read from it. * marks the point of attachment. dBip = N[C@H](Cc1ccc(-c2ccccc2)cc1)C(=O)O; Phe(4-NH2) = Nc1ccc(C[C@H](N)C(=O)O)cc1; dGly(nOct) = CCCCCCCC[C@@H](N)C(=O)O; Gly(octyl) = CCCCCCCC[C@H](N)C(=O)O; Octanoyl = CCCCCCCC(=O)*; Dab = NCC[C@H](N)C(=O)O
Legend:
[1] = tested on: Pseudomonas aeruginosa; assay: Antibacterial activity against clinical isolate polymyxin resistant Pseudomonas aeruginosa PA9704 after 18 hrs by 2 fold serial dilution method; assay type: functional
Procedure, shortened: (§1)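 Polymyxin-resistant clinical isolates were grown overnight at 37 °C in NB or MHB with shaking, diluted 50-fold in MHB and grown 1.5–3 h to mid-log phase. The inoculum was 5×10^5 CFU/mL. Compounds were 2-fold broth serial dilutions, final 32 to 0.015 μg/mL; the polymyxin controls ran 128–0.06 μg/mL. The MIC was the lowest concentration with no visible growth after 18 h at 37 °C.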

[2] = tested on: Klebsiella pneumoniae; assay: Antibacterial activity against Klebsiella pneumoniae ATCC 13883 after 18 hrs by 2 fold serial dilution method; assay type: functional
Procedure, shortened: (§2)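 Overnight cultures in nutrient or Mueller Hinton broth at 37 °C with shaking, diluted 50-fold into fresh MHB and grown 1.5–3 h to mid-log. Inoculum 5×10^5 CFU/mL in 2-fold serial dilutions, final range 32 to 0.015 μg/mL. MIC read visually after 18 h at 37 °C as the lowest concentration with no visible growth.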

[3] = tested on: Klebsiella pneumoniae; assay: Antibacterial activity against Klebsiella pneumoniae ATCC BAA-2146 expressing NDM-1 after 18 hrs by 2 fold serial dilution method; assay type: functional
Procedure, shortened: (§3)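 Overnight cultures at 37 °C in nutrient or Mueller Hinton broth with shaking were diluted 50-fold in MHB and grown 1.5–3 h to mid-log phase. The inoculum was 5×10^5 CFU/mL in MHB. Compounds were 2-fold serially diluted, final 32 to 0.015 μg/mL. After 18 h at 37 °C, the MIC was read visually as the lowest concentration with no visible growth.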

[4] = tested on: Acinetobacter baumannii; assay: Antibacterial activity against Acinetobacter baumannii ATCC 19606 after 18 hrs by 2 fold serial dilution method; assay type: functional; procedure, shortened: as §2
[5] = tested on: Klebsiella pneumoniae; assay: Antibacterial activity against clinical isolate carbapenem and polymyxin resistant Klebsiella pneumoniae Koprana 100650661:1 after 18 hrs by 2 fold serial dilution method; assay type: functional; procedure, shortened: as §1
[6] = tested on: Klebsiella pneumoniae; assay: Antibacterial activity against clinical isolate carbapenem and polymyxin resistant Klebsiella pneumoniae 138-16357-20362 after 18 hrs by 2 fold serial dilution method; assay type: functional; procedure, shortened: as §1
[7] = tested on: Staphylococcus aureus; assay: microbe, parasite or virus in culture; conditions: ATCC 25923, 18 h
[8] = tested on: Escherichia coli; assay: Antibacterial activity against Escherichia coli ATCC 25922 after 18 hrs by 2 fold serial dilution method; assay type: functional; procedure, shortened: as §2
[9] = tested on: Acinetobacter baumannii; assay: Antibacterial activity against clinical isolate carbapenem and polymyxin resistant Acinetobacter baumannii Ptyela 100734512:2 after 18 hrs by 2 fold serial dilution method; assay type: functional; procedure, shortened: as §1
[10] = Cytotoxicity against human HepG2 cells after 24 hrs by resazurin assay; assay type: cell-based; conditions: HepG2 cells
[11] = tested on: Klebsiella pneumoniae; assay: Antibacterial activity against multidrug resistant Klebsiella pneumoniae ATCC 700603 after 18 hrs by 2 fold serial dilution method; assay type: functional; procedure, shortened: as §3
[12] = tested on: Pseudomonas aeruginosa; assay: Antibacterial activity against clinical isolate polymyxin resistant Pseudomonas aeruginosa FADDI-PA070 after 18 hrs by 2 fold serial dilution method; assay type: functional; procedure, shortened: as §1
[13] = tested on: Pseudomonas aeruginosa; assay: Antibacterial activity against Pseudomonas aeruginosa ATCC 27853 after 18 hrs by 2 fold serial dilution method; assay type: functional; procedure, shortened: as §2
[14] = Klebsiella pneumoniae, 700603, 18 h

Compound	MIC ([1]; PA9704, 18 h)	MIC ([2]; ATCC 13883, 18 h)	MIC ([3]; ATCC BAA-2146, 18 h)	MIC ([4]; ATCC 19606, 18 h)	MIC ([5]; Koprana 100650661:1, 18 h)	MIC ([6]; 138-16357-20362, 18 h)	MIC [7]	MIC ([8]; ATCC 25922, 18 h)	MIC ([9]; Ptyela 100734512:2, 18 h)	CC50 at 24 h [10]	MIC [11, 14]	MIC ([12]; FADDI-PA070, 18 h)	MIC ([13]; ATCC 27853, 18 h)	other results
CCCCCCCC(=O)N[C@@H](CCN)C(=O)N[C@H](C(=O)N[C@@H](CCN)C(=O)N[C@H]1CCNC(=O)[C@H]([C@@H](C)O)NC(=O)[C@H](CCN)NC(=O)[C@H](CCN)NC(=O)[C@H](CC(C)C)NC(=O)[C@@H](Cc2ccccc2)NC(=O)[C@H](CCNC(=O)[C@@H](N)CCCNC(=N)N)NC1=O)[C@@H](C)O (Octanoyl-[Dab]T[Dab][Dab][Dab](Arg)[dF]L[Dab][Dab]T; lactam 4-C)	> 32 mg/L	32 mg/L (≈ 23.8 µM)	16 mg/L (≈ 11.9 µM)	32 mg/L (≈ 23.8 µM)	> 32 mg/L	> 32 mg/L	> 32 mg/L	32 mg/L (≈ 23.8 µM)	> 32 mg/L	> 300 µM	16 mg/L (≈ 11.9 µM)	> 32 mg/L	32 mg/L (≈ 23.8 µM)	
CCCCCCCC(=O)N[C@@H](CCN)C(=O)N[C@H](C(=O)N[C@@H](CCN)C(=O)N[C@H]1CCNC(=O)[C@H]([C@@H](C)O)NC(=O)[C@H](CCN)NC(=O)[C@H](CCN)NC(=O)[C@H](CC(C)C)NC(=O)[C@@H](Cc2ccccc2)NC(=O)[C@H](CCNC(=O)[C@@H](N)CCC(=O)O)NC1=O)[C@@H](C)O (Octanoyl-[Dab]T[Dab][Dab][Dab](Glu)[dF]L[Dab][Dab]T; lactam 4-C)	> 32 mg/L	> 32 mg/L	32 mg/L (≈ 24.3 µM)	> 32 mg/L	> 32 mg/L	> 32 mg/L	> 32 mg/L	> 32 mg/L	> 32 mg/L	> 300 µM	> 32 mg/L	> 32 mg/L	> 32 mg/L	
CCCCCCCC(=O)N[C@@H](CCN)C(=O)N[C@H](C(=O)N[C@@H](CCN)C(=O)N[C@H]1CCNC(=O)[C@H]([C@@H](C)O)NC(=O)[C@H](CCN)NC(=O)[C@H](CCN)NC(=O)[C@H](CC(C)C)NC(=O)[C@@H](Cc2ccc(-c3ccccc3)cc2)NC(=O)[C@H](CCN)NC1=O)[C@@H](C)O (Octanoyl-[Dab]T[Dab][Dab][Dab][dBip]L[Dab][Dab]T; lactam 4-C)	16 mg/L (≈ 12.6 µM)	4 mg/L (≈ 3.16 µM)	1 mg/L (≈ 0.79 µM)	0.5 mg/L (≈ 0.395 µM)	32 mg/L (≈ 25.3 µM)	32 mg/L (≈ 25.3 µM)	8 mg/L (≈ 6.32 µM)	1 mg/L (≈ 0.79 µM)	8 mg/L (≈ 6.32 µM)	119 µM	2 mg/L (≈ 1.58 µM)	16 mg/L (≈ 12.6 µM)	1 mg/L (≈ 0.79 µM)	
CCCCCCCC[C@@H]1NC(=O)[C@@H](Cc2ccccc2)NC(=O)[C@H](CCN)NC(=O)[C@@H](NC(=O)[C@H](CCN)NC(=O)[C@@H](NC(=O)[C@H](CCN)NC(=O)CCCCCCC)[C@@H](C)O)CCNC(=O)[C@H]([C@@H](C)O)NC(=O)[C@H](CCN)NC(=O)[C@H](CCN)NC1=O (Octanoyl-[Dab]T[Dab][Dab][Dab][dF][Gly(octyl)][Dab][Dab]T; lactam 4-C)		4 mg/L (≈ 3.21 µM)		2 mg/L (≈ 1.61 µM)									1 mg/L (≈ 0.803 µM)	
CCCCCCCC[C@H]1NC(=O)[C@H](CCN)NC(=O)[C@@H](NC(=O)[C@H](CCN)NC(=O)[C@@H](NC(=O)[C@H](CCN)NC(=O)CCCCCCC)[C@@H](C)O)CCNC(=O)[C@H]([C@@H](C)O)NC(=O)[C@H](CCN)NC(=O)[C@H](CCN)NC(=O)[C@H](CC(C)C)NC1=O (Octanoyl-[Dab]T[Dab][Dab][Dab][dGly(nOct)]L[Dab][Dab]T; lactam 4-C)		1 mg/L (≈ 0.825 µM)		1 mg/L (≈ 0.825 µM)									4 mg/L (≈ 3.3 µM)	
CCCCCCCC(=O)N[C@@H](CCN)C(=O)N[C@H](C(=O)N[C@@H](CCN)C(=O)N[C@H]1CCNC(=O)[C@H]([C@@H](C)O)NC(=O)[C@H](CCN)NC(=O)[C@H](CCN)NC(=O)[C@H](CC(C)C)NC(=O)[C@@H](Cc2ccccc2)NC(=O)[C@H](Cc2ccc(N)cc2)NC1=O)[C@@H](C)O (Octanoyl-[Dab]T[Dab][Dab][Phe(4-NH2)][dF]L[Dab][Dab]T; lactam 4-C)	> 32 mg/L	> 32 mg/L		> 32 mg/L	> 32 mg/L	> 32 mg/L	> 32 mg/L	> 32 mg/L	> 32 mg/L	> 300 µM	> 32 mg/L	> 32 mg/L	> 32 mg/L	
GENTAMICIN														MIC [1]: > 32 mg/L; MIC [2]: 0.25 mg/L; MIC [3]: > 32 mg/L; MIC [4]: 32 mg/L; MIC [5]: > 32 mg/L; MIC [6]: 1 mg/L; MIC [8]: 0.25 mg/L; MIC [9]: > 32 mg/L; MIC [11]: 8 mg/L; MIC [12]: 32 mg/L; MIC [13]: 1 mg/L
